# Measured values as given in ChEMBL document CHEMBL3352149, “Promiscuity and selectivity in covalent enzyme inhibition: a systematic study of electrophilic fragments” (J Med Chem, 2014).
# Tests used:
# Escherichia coli [1] = assay: Inhibition of Escherichia coli MetAP at 25 uM after 20 mins by HPLC analysis
# Summary of the method: (§1)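 Endpoint assay. Enzyme (50 nM) was preincubated with 25 μM compound for 20 min at 37 °C in 50 mM Tris pH 7.5, 100 mM NaCl, 100 μM CoCl2, 0.075% BSA. MGMM substrate (400 μM) was then added for 15 min (human MetAP-1) or 20 min (E. coli MetAP). Reactions were stopped with TFA. GMM product was quantified by RP-HPLC, UV 214 nm. Triplicate.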
# [2] = biological target: Methionine aminopeptidase 1 (Homo sapiens) (UniProt P53582); assay: Inhibition of human MetAP at 25 uM after 20 mins by HPLC analysis; summary of the method: as §1
# Escherichia coli [3] = assay: Inhibition of wild-type Escherichia coli MurA compound preincubated for 10 mins before substrate addition at 25 uM measured after 15 mins by LC-MS method
# Escherichia coli [4] = assay: Inhibition of wild-type Escherichia coli MurB compound preincubated for 10 mins before substrate addition at 25 uM measured after 15 mins by LC-MS method
# Summary of the method: (§2)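 E. coli wild-type enzyme (4 nM) was preincubated with 25 μM compound for 10 min at 37 °C. Enzymatically generated nucleotide-sugar substrate (~200 μM) plus ATP (~200 μM), or NADPH 200 μM for MurB, was added for 10 min. Reactions were started with amino-acid cosubstrate (MurC–F) or EP-UNAG (MurB), run 15 min at 37 °C, and quenched with formic acid. Product was measured by negative-ESI LC-MS EIC peak area. MgCl2: MurC 10, MurD/E 2, MurF 5 mM; MurB had 5 mM KCl. All in 50 mM NH4HCO3, 0.07% BSA, 1% DMSO; triplicate.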
# Escherichia coli [5] = assay: Inhibition of wild-type Escherichia coli MurC compound preincubated for 10 mins before substrate addition at 25 uM measured after 15 mins by LC-MS method; summary of the method: as §2
# Escherichia coli [6] = assay: Inhibition of wild-type Escherichia coli MurD compound preincubated for 10 mins before substrate addition at 25 uM measured after 15 mins by LC-MS method; summary of the method: as §2
# Escherichia coli [7] = assay: Inhibition of wild-type Escherichia coli MurE compound preincubated for 10 mins before substrate addition at 25 uM measured after 15 mins by LC-MS method; summary of the method: as §2
# Escherichia coli [8] = assay: Inhibition of wild-type Escherichia coli MurF compound preincubated for 10 mins before substrate addition at 25 uM measured after 15 mins by LC-MS method; summary of the method: as §2
# [9] = biological target: Genome polyprotein (dengue virus type 2) (UniProt P12823); assay: Inhibition of Dengue virus serotype 2 NS2B-NS3 protease at 50 uM
# [10] = biological target: Genome polyprotein (West Nile virus) (UniProt P06935); assay: Inhibition of West Nile virus NS2B-NS3 protease at 50 uM
# Prothrombin (Bos taurus) = Prothrombin (Bos taurus) (UniProt P00735); assay: Inhibition of Bovine thrombin using Boc-Val-Pro-Arg-AMC as substrate compound preincubated at 25 uM for 15 mins by fluorescence assay
# Summary of the method: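 Bovine thrombin (final 10 nM) was preincubated 15 min with 25 μM compound in 50 mM Tris-HCl pH 7.5, 150 mM NaCl, 0.05% Tween 20. The reaction was started with Boc-Val-Pro-Arg-AMC (50 μM final). Fluorescence (ex 355/em 460 nm) was monitored continuously for 10 min; activity taken as slope (RFU/s). Triplicate.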
# [11] = GSH reactivity of the compound assessed as adducts formation by RP-HPLC analysis
# Summary of the method: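 Fresh aqueous glutathione (10 mM solution) was added to 50 mM Tris-maleate buffer, pH 7.5. The reaction was started with compound from 10 mM DMSO stock (final 250 μM). Mixtures were followed by reversed-phase HPLC on an ODS column with a gradient to 100% B; rate constants are given in l·mol⁻¹·s⁻¹.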
# Genome polyprotein (West Nile virus), sequence (P06935 whole entry): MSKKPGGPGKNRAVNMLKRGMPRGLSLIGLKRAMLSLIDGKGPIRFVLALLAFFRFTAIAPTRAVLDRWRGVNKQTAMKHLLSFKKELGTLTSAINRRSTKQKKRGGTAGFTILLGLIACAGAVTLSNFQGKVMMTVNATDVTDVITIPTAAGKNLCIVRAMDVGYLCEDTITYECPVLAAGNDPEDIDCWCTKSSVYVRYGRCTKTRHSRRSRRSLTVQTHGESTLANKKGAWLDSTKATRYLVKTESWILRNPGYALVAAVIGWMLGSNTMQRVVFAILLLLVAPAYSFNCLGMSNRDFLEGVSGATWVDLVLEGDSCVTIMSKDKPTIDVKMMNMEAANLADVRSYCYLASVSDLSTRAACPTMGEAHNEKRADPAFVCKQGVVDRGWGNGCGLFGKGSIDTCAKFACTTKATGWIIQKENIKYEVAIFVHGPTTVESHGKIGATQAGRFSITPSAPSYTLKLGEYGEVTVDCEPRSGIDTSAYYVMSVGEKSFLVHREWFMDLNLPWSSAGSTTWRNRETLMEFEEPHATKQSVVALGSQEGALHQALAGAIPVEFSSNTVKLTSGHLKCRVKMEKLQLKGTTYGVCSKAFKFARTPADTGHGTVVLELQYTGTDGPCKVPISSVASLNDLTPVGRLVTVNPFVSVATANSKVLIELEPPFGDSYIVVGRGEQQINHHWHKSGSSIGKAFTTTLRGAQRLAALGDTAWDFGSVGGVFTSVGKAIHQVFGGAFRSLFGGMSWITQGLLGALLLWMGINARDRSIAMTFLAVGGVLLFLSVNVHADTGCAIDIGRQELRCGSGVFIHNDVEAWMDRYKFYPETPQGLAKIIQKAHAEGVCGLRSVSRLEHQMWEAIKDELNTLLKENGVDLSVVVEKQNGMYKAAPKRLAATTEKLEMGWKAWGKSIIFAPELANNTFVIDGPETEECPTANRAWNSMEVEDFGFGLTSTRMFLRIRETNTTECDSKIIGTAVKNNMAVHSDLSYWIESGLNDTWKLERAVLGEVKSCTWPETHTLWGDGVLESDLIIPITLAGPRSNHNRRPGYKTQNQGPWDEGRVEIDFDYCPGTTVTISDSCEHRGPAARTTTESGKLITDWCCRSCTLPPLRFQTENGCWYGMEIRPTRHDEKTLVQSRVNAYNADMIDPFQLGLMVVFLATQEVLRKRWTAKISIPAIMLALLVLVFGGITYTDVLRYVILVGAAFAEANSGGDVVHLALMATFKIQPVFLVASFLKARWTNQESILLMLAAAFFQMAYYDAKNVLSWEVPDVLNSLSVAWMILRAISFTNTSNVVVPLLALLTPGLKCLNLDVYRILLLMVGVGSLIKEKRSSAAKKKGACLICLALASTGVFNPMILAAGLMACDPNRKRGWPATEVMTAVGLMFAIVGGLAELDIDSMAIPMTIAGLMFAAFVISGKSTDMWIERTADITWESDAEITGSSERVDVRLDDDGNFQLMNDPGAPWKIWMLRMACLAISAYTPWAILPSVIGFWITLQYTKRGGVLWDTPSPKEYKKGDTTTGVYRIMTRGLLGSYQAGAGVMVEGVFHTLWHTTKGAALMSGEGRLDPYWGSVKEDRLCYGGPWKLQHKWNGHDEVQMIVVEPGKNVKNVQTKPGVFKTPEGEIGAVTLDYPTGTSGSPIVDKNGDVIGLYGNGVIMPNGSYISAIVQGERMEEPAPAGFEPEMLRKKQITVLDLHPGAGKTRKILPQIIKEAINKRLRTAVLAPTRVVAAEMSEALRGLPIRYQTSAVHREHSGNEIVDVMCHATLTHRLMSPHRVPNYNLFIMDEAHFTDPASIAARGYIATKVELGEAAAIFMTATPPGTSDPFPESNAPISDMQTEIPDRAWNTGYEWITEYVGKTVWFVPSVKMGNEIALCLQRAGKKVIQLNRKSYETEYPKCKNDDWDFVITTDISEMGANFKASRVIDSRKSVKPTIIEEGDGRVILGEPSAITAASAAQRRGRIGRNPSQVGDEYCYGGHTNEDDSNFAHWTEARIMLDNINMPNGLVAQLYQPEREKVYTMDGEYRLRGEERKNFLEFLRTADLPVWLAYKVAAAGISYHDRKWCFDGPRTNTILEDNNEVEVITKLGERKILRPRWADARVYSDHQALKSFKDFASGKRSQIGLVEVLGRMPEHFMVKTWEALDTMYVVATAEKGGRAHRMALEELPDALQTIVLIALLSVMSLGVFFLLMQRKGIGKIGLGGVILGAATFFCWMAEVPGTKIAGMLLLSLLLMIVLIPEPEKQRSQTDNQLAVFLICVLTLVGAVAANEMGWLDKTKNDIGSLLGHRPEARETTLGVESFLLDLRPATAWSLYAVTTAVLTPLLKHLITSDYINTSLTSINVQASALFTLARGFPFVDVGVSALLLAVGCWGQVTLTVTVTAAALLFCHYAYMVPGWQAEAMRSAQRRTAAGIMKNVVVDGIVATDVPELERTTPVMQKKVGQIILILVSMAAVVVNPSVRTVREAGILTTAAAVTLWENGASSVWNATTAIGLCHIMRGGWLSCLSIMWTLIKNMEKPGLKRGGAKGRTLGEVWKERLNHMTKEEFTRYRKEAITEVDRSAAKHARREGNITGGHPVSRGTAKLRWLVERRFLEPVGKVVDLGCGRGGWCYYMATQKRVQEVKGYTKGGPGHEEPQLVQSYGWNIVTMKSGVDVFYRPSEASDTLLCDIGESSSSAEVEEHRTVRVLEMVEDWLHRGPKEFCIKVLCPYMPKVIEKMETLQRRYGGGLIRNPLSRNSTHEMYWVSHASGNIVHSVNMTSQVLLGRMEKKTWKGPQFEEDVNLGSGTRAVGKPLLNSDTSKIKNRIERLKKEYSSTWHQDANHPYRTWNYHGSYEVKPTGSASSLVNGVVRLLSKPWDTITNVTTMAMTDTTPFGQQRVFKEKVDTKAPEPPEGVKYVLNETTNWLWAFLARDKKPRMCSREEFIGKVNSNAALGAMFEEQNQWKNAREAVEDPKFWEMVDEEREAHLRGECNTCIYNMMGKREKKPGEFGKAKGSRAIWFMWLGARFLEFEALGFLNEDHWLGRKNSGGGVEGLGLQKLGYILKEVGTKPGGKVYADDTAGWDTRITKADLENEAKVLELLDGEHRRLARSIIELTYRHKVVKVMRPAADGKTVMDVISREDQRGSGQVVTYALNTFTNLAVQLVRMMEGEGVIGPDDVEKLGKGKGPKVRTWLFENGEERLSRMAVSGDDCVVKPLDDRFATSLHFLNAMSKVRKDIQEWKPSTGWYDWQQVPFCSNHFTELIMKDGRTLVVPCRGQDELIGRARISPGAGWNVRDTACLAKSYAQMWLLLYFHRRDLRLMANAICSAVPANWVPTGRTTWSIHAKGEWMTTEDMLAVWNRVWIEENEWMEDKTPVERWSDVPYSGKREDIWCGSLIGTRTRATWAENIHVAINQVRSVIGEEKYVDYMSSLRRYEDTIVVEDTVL
inhibition (Escherichia coli [1]),inhibition [2],inhibition (Escherichia coli [3]),inhibition (Escherichia coli [4]),inhibition (Escherichia coli [5]),inhibition (Escherichia coli [6]),inhibition (Escherichia coli [7]),inhibition (Escherichia coli [8]),inhibition [9],inhibition [10],inhibition (Prothrombin (Bos taurus)),Compound,Activity [11]
< 15%,< 15%,< 15%,< 15%,14%,< 15%,20%,< 15%,< 15%,< 15%,< 15%,CNC(=O)C[S+](C)C,
< 15%,< 15%,< 15%,< 15%,< 15%,< 15%,< 15%,< 15%,< 15%,18%,< 15%,N#CCC(=O)NCc1ccccc1,< 0.1 L/mol/s
< 15%,< 15%,< 15%,< 15%,< 15%,< 15%,< 15%,< 15%,< 15%,< 15%,< 15%,O=C(CCl)Nc1ccc([N+](=O)[O-])cc1,< 0.1 L/mol/s
< 15%,< 15%,< 15%,< 15%,< 15%,< 15%,< 15%,< 15%,< 15%,< 15%,< 15%,COc1ccc(NC(=O)CCl)cc1,< 0.1 L/mol/s
< 15%,< 15%,< 15%,< 15%,< 15%,< 15%,< 15%,< 15%,< 15%,< 15%,< 15%,C[S+](C)CC(=O)NCc1ccccc1,
< 15%,< 15%,< 15%,< 15%,< 15%,< 17%,< 15%,< 15%,< 15%,< 15%,< 15%,BrC1=NOC(c2ccccc2)C1 (centres undefined),< 0.1 L/mol/s
< 15%,< 15%,< 15%,< 15%,< 15%,< 15%,15%,< 15%,< 15%,< 15%,< 15%,C[S+](C)CC(=O)Nc1ccc(F)cc1,
< 15%,< 15%,< 15%,< 15%,< 15%,< 15%,< 15%,< 15%,< 15%,< 15%,< 15%,C[S+](C)CC(=O)NCCc1ccccc1,
< 15%,< 15%,< 15%,< 15%,< 15%,< 15%,17%,< 15%,< 15%,< 15%,< 15%,C[S+](C)CC(=O)NC1CCCC1,

# Continued, molecule first:
Compound,inhibition (Escherichia coli [1]),inhibition [2],inhibition (Escherichia coli [3]),inhibition (Escherichia coli [4]),inhibition (Escherichia coli [5]),inhibition (Escherichia coli [6]),inhibition (Escherichia coli [7]),inhibition (Escherichia coli [8]),inhibition [9],inhibition [10],inhibition (Prothrombin (Bos taurus)),Activity [11]
C=CCNC1CCCC1,< 15%,< 15%,< 15%,17%,< 15%,< 15%,< 15%,< 15%,< 15%,< 15%,< 15%,< 0.1 L/mol/s
C=CCNc1ccc(C)cc1,< 15%,< 15%,< 15%,< 15%,< 15%,< 15%,< 15%,15%,< 15%,< 15%,< 15%,< 0.1 L/mol/s
O=C(CCl)NCc1ccccc1,< 15%,< 15%,< 15%,< 15%,< 15%,< 15%,< 15%,< 15%,< 15%,< 15%,< 15%,< 0.1 L/mol/s
CC(=O)Nc1ccc([N+](=O)[O-])cc1,< 15%,< 15%,< 15%,< 15%,< 15%,< 15%,< 15%,< 15%,< 15%,< 15%,< 15%,< 0.1 L/mol/s
CNC(=O)CC#N,< 15%,< 15%,< 15%,< 15%,< 15%,< 15%,< 15%,< 15%,< 15%,< 15%,< 15%,< 0.1 L/mol/s
COc1ccc(NC(=O)CC#N)cc1,< 15%,< 15%,< 15%,< 15%,< 15%,< 15%,15%,< 15%,< 15%,16%,< 15%,< 0.1 L/mol/s
C=CCNc1ccc([N+](=O)[O-])cc1,< 15%,< 15%,< 15%,20%,< 15%,< 15%,< 15%,< 15%,< 15%,< 15%,< 15%,< 0.1 L/mol/s
Cc1ccc(NC(=O)CCl)cc1,< 15%,< 15%,< 15%,< 15%,< 15%,< 15%,< 15%,< 15%,< 15%,< 15%,< 15%,< 0.1 L/mol/s
COc1ccc(NC(=O)n2ccnc2)cc1,< 15%,< 15%,17%,< 15%,< 15%,< 15%,< 15%,< 15%,< 15%,< 15%,< 15%,< 0.1 L/mol/s
O=C(CCl)NC1CCCC1,< 15%,< 15%,< 15%,< 15%,< 15%,< 15%,< 15%,< 15%,< 15%,< 15%,< 15%,< 0.1 L/mol/s
CCCCC(NC(=O)CC#N)C(=O)OC (centres undefined),< 15%,< 15%,< 15%,< 15%,< 15%,< 15%,< 15%,< 15%,< 15%,18%,< 15%,< 0.1 L/mol/s
O=C(Nc1ccc([N+](=O)[O-])cc1)n1ccnc1,< 15%,< 15%,< 15%,< 15%,< 15%,< 15%,< 15%,< 15%,< 15%,< 15%,< 15%,< 0.1 L/mol/s
C=CCNc1ccc(OC)cc1,< 15%,< 15%,< 15%,20%,< 15%,< 15%,< 15%,< 15%,< 15%,< 15%,< 15%,< 0.1 L/mol/s
